# In the library only some 1.9% were active in any assay of this set; here they are far more common.
# ASAP1 GAP inh: inhibitors of human ASAP1 ArfGAP activity, primary screen, biochemical, fluorescence polarization. Arf-GAP with SH3 domain, ANK repeat and PH domain-containing protein 1 (Homo sapiens), …. ASAP1-stimulated ARF1 GTP hydrolysis, GDP FP detection. inhibition, % at 16.5 µM. 360,000 tested, 0.19% active; in the data active = inhibition above about 25%
# Efflux pump mplx: inhibitors of Candida efflux pumps in yeast, primary screen, S. cerevisiae, Nile Red, multiplex | S. cerevisiae Candida pump triplex | inhibition, % at 10 µM | 330,000 tested, 0.44% active;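 active = plate passing quality check with inhibition over a set limit, or well fluorescence over plate mean plus 4 SD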;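 note: Nile Red retained in pooled yeast measured as flow cytometry median fluorescence; higher means more Nile Red kept so more efflux inhibition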
# ARFGAP1 inhibitor: inhibitors of rat ARFGAP1 GAP activity, primary screen, biochemical, fluorescence polarization, GDP tracer; inhibition, % at 16.5 µM; Arfgap1-stimulated ARF1 GTP hydrolysis, GDP FP detection; 360,000 tested, 0.26% active;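 active = inhibition above a per-plate limit, mean inhibition of low control wells plus 3 SD, cut at about 25% in these data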
# Target sequence (Q62848 1-136 limits assumed): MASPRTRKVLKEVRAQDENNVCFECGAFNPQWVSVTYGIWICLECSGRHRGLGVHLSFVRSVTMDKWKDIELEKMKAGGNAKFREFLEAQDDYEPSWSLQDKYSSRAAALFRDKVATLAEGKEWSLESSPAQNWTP
#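 Assay system: Rat Arfgap1 GAP domain (His6, aa 1-136), purified enzyme | Buffer or medium: HEPES 25 mM pH 7.5, NaCl 150 mM, MgCl2, DTT | Schedule: GTP hydrolysis reaction 2 h at 25 °C | Signal: FP of antibody-bound GDP Alexa 633 tracer, ex 620/em 688 nm | Measure: Percent inhibition of Arfgap1-stimulated GTP hydrolysis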
# FGF22 binding: binders of human FGF22 protein, primary screen, FGF22 synaptogenesis inhibitor project, biophysical, thermal shift, single point; Fibroblast growth factor 22 (Homo sapiens), Q9HCT0; recombinant FGF22 thermal shift, SYPRO orange fluorescence; percent of sucrose octasulfate shift, DMSO zero; activity (Tm shift, normalised), % at 9.99 µM; 340,000 tested, 1.5% active; AID 651658, 2012;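 active = mean Tm shift, scaled 0 neutral to 100 positive control, at about 1.3% or above, every replicate too, limit read from the data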
# Target sequence (Q9HCT0 whole entry, looked up): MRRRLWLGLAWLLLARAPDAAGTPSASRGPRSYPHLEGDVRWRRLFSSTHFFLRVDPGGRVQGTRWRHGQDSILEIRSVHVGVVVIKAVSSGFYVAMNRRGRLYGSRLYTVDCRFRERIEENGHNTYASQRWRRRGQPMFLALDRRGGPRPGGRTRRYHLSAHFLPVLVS
# Rtt109 HAT inh: inhibitors of C. albicans Rtt109/Vps75 HAT, primary screen, biochemical, ThioGlo CoA-SH fluorescence, plate reader; 330,000 tested, 0.16% active; Histone acetyltransferase RTT109 (Candida albicans (strain SC5314 / ATCC MYA-2876)), …; inhibition, % at 34.9 µM; purified Rtt109/Vps75, 4 h;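 active = inhibition of at least 50% in every replicate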
# Target sequence (Q5AAJ8 whole entry, looked up): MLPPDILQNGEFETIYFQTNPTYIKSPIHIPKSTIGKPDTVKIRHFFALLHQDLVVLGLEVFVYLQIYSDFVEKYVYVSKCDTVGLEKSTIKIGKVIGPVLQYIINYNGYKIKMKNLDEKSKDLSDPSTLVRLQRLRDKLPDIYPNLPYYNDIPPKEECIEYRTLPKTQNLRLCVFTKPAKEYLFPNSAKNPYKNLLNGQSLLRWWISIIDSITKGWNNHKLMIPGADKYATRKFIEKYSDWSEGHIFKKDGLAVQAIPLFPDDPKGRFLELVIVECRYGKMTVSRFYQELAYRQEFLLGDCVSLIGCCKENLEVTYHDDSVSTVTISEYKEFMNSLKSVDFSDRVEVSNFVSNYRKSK
# Yeast cmpd fluor: counter-screen for efflux pump inhibitors: compound fluorescence; 1,700 tested, 4% active; fluorescence ratio to DMSO, % at 10 µM; shares compounds with Efflux pump mplx; S. cerevisiae AD/pABC3, flow cytometry;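 active = fluorescence ratio to DMSO above its plate's cutoff, the plate mean ratio plus 5 SD, cut at about 210% in these data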;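 note: unstained yeast with no Nile Red so the signal is compound autofluorescence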
# CaMdr1 efflux inh: inhibitors of Candida albicans Mdr1 efflux, confirmation, flow cytometry, singleplex, Cherry Pick1 set. shares compounds with Efflux pump mplx. S. cerevisiae AD/CaMDR1, Nile Red efflux. inhibition, % at 10 µM. 1,700 tested, 1% active; in the data active = inhibition above about 26%;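 note: higher means more Nile Red retained so more efflux inhibition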
# CaCdr2 efflux inh: inhibitors of Candida albicans Cdr2 efflux pump, confirmation, S. cerevisiae AD/CaCDR2, flow cytometry, cherry pick 1, singleplex. shares compounds with Efflux pump mplx. 1,700 tested, 4% active. Nile Red retention. AID 588520, 2011. Nile Red retention ratio vs DMSO, % at 10 µM; in the data active = Nile Red retention ratio vs DMSO above about 190%;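 note: higher ratio means more blocking of Cdr2 efflux of the dye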
# Cdr1 pump inh: inhibitors of Candida albicans Cdr1 efflux pump, confirmation, S. cerevisiae AD/CaCDR1, flow cytometry, cherry pick 1, singleplex; shares compounds with Efflux pump mplx; Nile Red efflux; inhibition, % at 10 µM; 1,700 tested, 1% active;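 active = inhibition above the screen-wide mean plus twice its standard deviation, cut at about 32% in these data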
# Numbers stand for hits; - = inactive; . = not tested or not shown.
SMILES,ASAP1 GAP inh,Efflux pump mplx,ARFGAP1 inhibitor,FGF22 binding,Rtt109 HAT inh,Yeast cmpd fluor,CaMdr1 efflux inh,CaCdr2 efflux inh,Cdr1 pump inh
CCCCCCCCN1C(=O)[C@@H](CC(=O)N2CCN(C(=O)c3ccco3)CC2)C[C@@]2(C(=O)OC)C1=C[C@H](C(C)(C)C)O[C@@H]2C,-,.,-,-,.,.,.,.,.
Cc1ccc(OCC(=O)Nc2ccc(CN3CCOCC3)cc2)cc1,-,-,-,-,-,.,.,.,.
CCN(c1ccc(NC(=O)COC(=O)/C=C/c2cccs2)cc1)C(C)C,-,-,-,-,-,.,.,.,.
COC(=O)c1cc2c(ccn2-c2ccc(F)cc2)n1CC(=O)OC(C)C,-,-,-,-,-,.,.,.,.
O=c1[nH][nH]c(-c2ccccc2O)c1C(C[N+](=O)[O-])c1ccccc1 (stereo unspecified),-,5.5,-,.,-,-,-,-,-
Cc1cc(C)cc(NC(=O)CCCSc2nc3ccccc3[nH]2)c1,-,-,-,.,-,.,.,.,.
CCOc1ccc(NC(=O)CCNS(=O)(=O)c2ccc3c(c2)c(=O)n(C)c(=O)n3C)cc1,.,6.7,.,-,-,-,-,-,-
COc1ccc2c(c1)C(=O)N1[C@H]3c4cc(Cl)ccc4OC[C@@H]3[C@H](c3ccccc3)[C@]1(C)C(=O)N2,-,-,-,.,-,-,-,-,-
CN1c2ccc(-c3ccccc3)cc2[C@@H]2[C@@H](CCN2C(=O)CC2CC2)[C@@H]1CO,.,.,.,-,.,.,.,.,.
CC(C)NC(=O)N[C@H]1CC[C@H](CCNS(=O)(=O)c2ccc(Cl)cc2)O[C@H]1CO,.,.,.,-,.,.,.,.,.
CCCOP(=O)(c1ccc(N(C)C)cc1)C(Nc1ccccc1)c1ccc(N(C)C)cc1 (stereo unspecified),-,2.6,-,-,-,-,-,-,-
COc1ccc(NC(=O)C2CCN(C(=O)Nc3ccc(C)cc3)CC2)cc1OC,-,-,-,-,-,.,.,.,.
CCOc1ncccc1C(=O)OCC(=O)NCc1cccs1,-,-,-,-,-,.,.,.,.
CC(=O)Nc1ccc([N+](=O)[O-])c(CS(=O)(=O)c2ccc(C)cc2)c1[N+](=O)[O-],-,-,-,-,-,.,.,.,.
COc1ccc(C2N=C(Nc3ccc(C)cc3)Nc3nc(C)cc(=O)n32)cc1 (stereo unspecified),-,0.4,-,.,-,-,-,-,-
COc1ccc(NC(=O)CN(C)C(=O)c2cn(-c3ccccc3)nc2-c2ccc(OC)cc2)cc1,-,-,-,-,-,.,.,.,.
Cc1ccc(Nc2cc(C(=O)NCCCN3CCOCC3)c3ccccc3n2)c(C)c1,-,-,-,.,.,.,.,.,.
C[C@H]1CN([C@@H](C)CO)C(=O)c2cc(NC(=O)CCCCCC(=O)Nc3ccccc3N)ccc2O[C@H]1CN(C)S(=O)(=O)c1ccc(Cl)cc1,.,.,.,-,.,.,.,.,.
CCN1C(=O)c2cccc3c(S(=O)(=O)N(C(=O)c4cccnc4)c4ccc(OC)cc4)ccc1c23,-,13,-,.,-,-,-,-,-
Cc1c(NC(=O)Cn2ccc([N+](=O)[O-])n2)c(=O)n(-c2ccccc2)n1C,-,0.5,-,.,-,-,-,-,-
CC1CC(=O)N(CC(=O)Nc2ccc3c(c2)OCCO3)c2ccccc2S1 (stereo unspecified),-,-,-,-,-,531,-,-,-
c1ccc2c(c1)Cc1cc(CN3CCOCC3)ccc1-2,-,5.9,-,.,-,-,-,-,-
Cc1ccccc1C(=O)NCC(=O)OC(C)C(=O)NC(C)CCc1ccccc1 (stereo unspecified),-,-,-,-,-,.,.,.,.
COc1cccc(NC(=O)c2cc3c(=O)n4ccccc4nc3n(CC(C)C)c2=N)c1,-,1.6,-,-,-,-,-,-,-
O=C(NN1C(=O)C2C3c4ccccc4C(c4ccccc43)C2C1=O)c1ccc(Cl)cc1 (stereo unspecified),-,8.9,-,-,-,-,-,-,-
SMILES,ASAP1 GAP inh,Efflux pump mplx,ARFGAP1 inhibitor,FGF22 binding,Rtt109 HAT inh,Yeast cmpd fluor,CaMdr1 efflux inh,CaCdr2 efflux inh,Cdr1 pump inh
COc1cc(/C=C2\Oc3cc(O)ccc3C2=O)ccc1O,-,-,-,-,-,.,.,.,.
Cn1cnc(CCNC(=O)C[C@H]2CC[C@H]3[C@@H](COC[C@H](O)CN3C(=O)C3CC3)O2)c1,.,.,.,-,.,.,.,.,.
Cc1cc(OCc2cc(C(=O)N(C)Cc3ccccn3)no2)cc(C)c1Cl,-,-,-,-,-,-,-,-,-
CCc1cc2c(=O)n(Cc3ccccc3)c(SC3CCOC3=O)nc2s1 (stereo unspecified),-,0.9,-,-,-,-,-,-,-
COC(=O)c1nn(-c2ccccc2)nc1-c1nn(-c2ccccc2)nc1C(=O)OC,-,0.4,-,.,-,-,-,-,-
CNC(=O)COC(=O)c1ccccc1NC(=O)c1ccco1,-,1.2,-,-,-,-,-,-,-
CCCSc1cc(N2CCN(C)CC2)nc(-c2ccc(OC)cc2)n1,-,-,-,.,-,-,-,-,-
CC(C)[C@H](NS(=O)(=O)c1ccc2c(c1)OCCO2)C(=O)OCC(=O)Nc1cccc(Cl)c1Cl,-,16,-,.,-,-,-,-,-
CC(=O)Nc1ccc(C2=NNC(=NCC3CCCO3)SC2)cc1 (stereo unspecified),-,-,-,-,-,.,.,.,.
Nc1nc(COc2ccc(F)cc2)nc(N2CCCCC2)n1,-,-,-,-,-,.,.,.,.
O=[N+]([O-])c1ccc(Cl)c(S(=O)(=O)Nc2ccc(-c3ccc(N4CCOCC4)nn3)cc2)c1,-,-,-,-,-,.,.,.,.
COc1ccc(CNC(=O)C(=O)NCC2OCCN2S(=O)(=O)c2ccccc2)cc1 (stereo unspecified),-,-,-,-,-,-,-,-,-
Cc1cccc(S(=O)(=O)Nc2nc3ccccc3nc2Nc2ccc3c(c2)OCO3)c1,-,10.0,-,-,-,-,-,-,-
Clc1nc(Nc2ccccc2)nc(Nc2ccccc2)n1,-,11,-,.,50,-,-,-,-
CCOC(=O)c1oc2c(c1C)/C(=N/O)CCC2,-,-,-,.,-,.,.,.,.
